Compound activity from PubChem BioAssay.
Many of the other results were omitted from the sample, so hits are more common in it than they were.
ABCB1 block – human ABCB1 inhibition, ABCG2 as counter-screen; P08183; CCRF-Adr cells, JC-1 efflux, flow cytometry; inhibition, % at 6.6 µM; 0.067% of 190,000 active; in the data active means inhibition above about 40%;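 further: 0% = vehicle and 100% = reference inhibitor; higher value means more JC-1 retained so stronger ABCB1 efflux block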
Target sequence (P08183 whole entry, looked up): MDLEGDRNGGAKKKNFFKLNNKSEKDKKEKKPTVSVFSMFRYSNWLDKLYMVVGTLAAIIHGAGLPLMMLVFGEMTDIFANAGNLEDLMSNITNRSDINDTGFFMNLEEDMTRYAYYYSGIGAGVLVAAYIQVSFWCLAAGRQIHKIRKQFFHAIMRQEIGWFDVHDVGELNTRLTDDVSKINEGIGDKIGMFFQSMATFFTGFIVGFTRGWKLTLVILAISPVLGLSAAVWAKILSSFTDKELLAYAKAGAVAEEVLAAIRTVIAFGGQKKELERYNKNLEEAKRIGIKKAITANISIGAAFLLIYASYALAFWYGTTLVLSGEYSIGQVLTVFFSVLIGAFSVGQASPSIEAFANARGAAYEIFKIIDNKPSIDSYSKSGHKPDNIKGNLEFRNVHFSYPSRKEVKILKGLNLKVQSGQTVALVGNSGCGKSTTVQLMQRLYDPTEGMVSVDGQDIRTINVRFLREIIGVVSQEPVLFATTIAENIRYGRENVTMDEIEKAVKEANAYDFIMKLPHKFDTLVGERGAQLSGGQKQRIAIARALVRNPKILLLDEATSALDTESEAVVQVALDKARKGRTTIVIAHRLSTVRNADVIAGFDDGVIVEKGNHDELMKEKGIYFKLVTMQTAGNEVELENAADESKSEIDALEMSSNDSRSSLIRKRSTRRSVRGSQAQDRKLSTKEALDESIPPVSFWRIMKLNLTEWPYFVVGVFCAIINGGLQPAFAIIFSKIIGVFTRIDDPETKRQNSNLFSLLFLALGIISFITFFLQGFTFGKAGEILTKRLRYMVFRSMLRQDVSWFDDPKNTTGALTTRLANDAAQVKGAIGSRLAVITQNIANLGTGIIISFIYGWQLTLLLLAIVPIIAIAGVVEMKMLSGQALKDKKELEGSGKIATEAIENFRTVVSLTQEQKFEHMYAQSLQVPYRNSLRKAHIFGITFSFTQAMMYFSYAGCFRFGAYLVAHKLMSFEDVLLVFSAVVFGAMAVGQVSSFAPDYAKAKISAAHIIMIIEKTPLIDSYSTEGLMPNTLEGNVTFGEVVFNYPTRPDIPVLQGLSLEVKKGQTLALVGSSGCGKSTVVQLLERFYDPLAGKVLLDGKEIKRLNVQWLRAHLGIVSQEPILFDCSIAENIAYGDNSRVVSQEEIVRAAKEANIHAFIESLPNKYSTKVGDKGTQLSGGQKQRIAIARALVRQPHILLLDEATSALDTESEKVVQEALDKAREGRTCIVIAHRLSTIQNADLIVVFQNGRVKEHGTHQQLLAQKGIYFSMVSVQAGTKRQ
GSH bead fluor – GSH bead compound fluorescence profile; AID 1776; GSH beads flow cytometry, compound fluorescence 488/530 nm; hits give high values; fluorescence (KMESF) at 10 µM; 0.25% of 190,000 active; in the data active means fluorescence above about 89;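 further: glutathione beads carrying GST-tagged Bcl family fusion proteins plus one bare bead set; values are compound well signal with DMSO vehicle wells as background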
L major viab – inhibitors of Leishmania major promastigote growth; inhibition, % at 10 µM; AID 1063; 9% of 200,000 active; Leishmania major promastigotes, resazurin fluorescence viability;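 further: promastigotes grown with compound for 44 hours at 28 °C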
Avidin bead fluor – compound fluoresces at 488/530 nm on avidin beads. compound fluorescence 488/530 nm, flow cytometry; hits give high values. fluorescence (KMESF) at 10 µM. 0.38% of 220,000 active. AID 1775; in the data active means fluorescence above about 47
PKD1 kinase inh – blocks activity of human protein kinase D1; Q15139; PKD1 kinase fluorescence polarization assay; inhibition, % (no concentration beside the values); 0.056% of 200,000 active; AID 797
ABCG2 block – blocks JC-1 efflux by human ABCG2 transporter | inhibition, % at 6.6 µM | 0.1% of 190,000 active | AID 1325 | IgMXP3 cells, flow cytometry;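 active means inhibition above 80%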;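 further: 0% = DMSO and 100% = nicardipine control wells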
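material = IgMXP3 (ABCG2) plus far-red-tagged CCRF-Adr (ABCB1) cells | amount = 3 million cells/mL, equal mix of both lines | also added = JC-1 transporter substrate | dosing = one concentration, 6.6 µM final | schedule = 10 min at 25 °C | measured by = flow cytometric JC-1 green MFI at 530 nm | read-out basis = percent efflux inhibition, scaled nicardipine 100% to DMSO 0%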
Active calls of the source: *; · = no result given. Unless noted, no stated cut-off is given here; in the data, active means inhibition above about 50%; inactive means the rest.

SMILES	ABCB1 block	GSH bead fluor	L major viab	Avidin bead fluor	PKD1 kinase inh	ABCG2 block
CCN1C(=O)S/C(=C/c2ccsc2)C1=O	0	26	-2	52*	-4	1
COC(=O)CN1C(=S)N(c2ccc(OC)cc2)C(=O)/C1=C/c1ccc(OC)cc1	-1	16	54*	11	-3	1
COc1ccccc1N1CCN(C(CNS(=O)(=O)c2ccc(C)cc2)c2cccnc2)CC1 (stereo not given)	1	10	96*	18	0	1
COc1ccc(NC(=O)c2ccccc2)cc1NS(=O)(=O)c1ccc(F)cc1	1	16	4	5	-2	8
O=C(CSc1nc2ccccc2s1)N/N=C/c1ccco1	0	10	-2	4	-4	3
CCOC(=O)N1CCN(Cc2ccc(O)c3ncccc23)CC1	0	12	0	13	5	1
CCOc1ccc2ccccc2c1C(=O)N1CCN(c2ccccc2)CC1	0	8	83*	9	-5	1
Cc1c(CCOC(=O)C23CC4CC(CC(C4)C2)C3)sc[n+]1Cc1ccccc1	0	7	98*	13	0	9
COc1ccc(-c2nsc(C(=O)N(c3ccc(F)cc3)C(C(=O)NC3CCCC3)c3ccc(OC)cc3)c2N)cc1 (stereo not given)	0	29	90*	5	16	0
O=C1CCCC2=C1C(c1ccc(Cl)cc1)n1c(s/c(=C\c3ccc4ccncc4c3)c1=O)=N2 (stereo not given)	-1	14	98*	14	2	-5
Cc1cc(-c2nnc3n2N=C(c2ccc(-c4ccccc4)cc2)CS3)n[nH]1	1	13	66*	31	4	5
CCOc1ccc(NC(C)C(=O)N/N=C/c2ccc([N+](=O)[O-])cc2)cc1 (stereo not given)	0	17	-5	7	-2	3
CCC(C)(NC(=O)c1ccc2c(c1)OCO2)C(=O)NC1CCCCC1 (stereo not given)	0	20	-6	10	0	3
Cc1ccc(C)c(NS(=O)(=O)c2cc(C(N)=O)ccc2C)c1	0	34	3	7	-10	-1
CCN(CC)CCOC(=O)c1cccc(OC)c1	0	13	-5	16	-12	3
Cc1cnc(NC(=O)Cc2cccs2)s1	1	12	8	13	5	3
Cn1c(NCCCN2CCOCC2)nc2c1c(=O)n(Cc1ccc(Cl)cc1)c(=O)n2C	2	9	74*	14	-7	4
Cc1ccc(/C=C/C(=O)N2CCN(S(=O)(=O)c3ccc(C)c(C)c3)CC2)o1	1	7	17	1	-11	1
CC(=O)c1c(C)[nH]c(C(=O)Nc2nc(-c3ccc(-c4ccccc4)cc3)cs2)c1C	0	6	97*	17	-12	-15
O=S(=O)(C/C(=C/CO)S(=O)(=O)c1ccccc1)c1ccccc1	0	4	55*	6	-9	2
CCCCOC1CC(c2ccc(OCc3ccc(OC)cc3)c(OC)c2)N(C)O1 (stereo not given)	0	10	3	35	-5	0
CCN(CC)CCCOc1ccc(C)cc1Br	0	23	94*	11	3	0
Cc1nc(-c2ccccc2)sc1-c1nc(-c2cccnc2)ncc1S(=O)(=O)c1ccccc1	3	34	42	18	-6	6
O=C(N/N=C/c1ccco1)/C(=C/c1cccc([N+](=O)[O-])c1)NC(=O)c1ccccc1	0	8	2	14	7	0
O=C(Nc1ccc(F)cc1)OCCOc1ccc([N+](=O)[O-])cc1	·	·	·	5	·	·
SMILES	ABCB1 block	GSH bead fluor	L major viab	Avidin bead fluor	PKD1 kinase inh	ABCG2 block
O=C(Nc1ccccc1)C1=C[C@@H](c2ccc(C(F)(F)F)cc2)C[C@@H](OCc2ccc(CO)cc2)O1	2	18	65*	5	11	19
Cc1cc(N2CCCCC2)nc(NCc2ccccc2)n1	0	14	75*	31	4	0
O=S(=O)(NCc1ccc2c(c1)OCO2)c1cccc2cccnc12	1	27	92*	19	-8	1
COc1ccc(CC(=O)N2CC(C)CC(C)C2)cc1 (stereo not given)	0	8	-1	9	-6	-1
CCOC(=O)c1sc(N)c(C(=O)OCC)c1COC(=O)C1CC(=O)N(Cc2ccco2)C1 (stereo not given)	-2	36	1	5	-2	-1
CCn1c(SCC(=O)N/N=C/c2ccc(C)s2)nc2ccccc21	1	8	5	15	-1	3
Cc1ccc(O)c(NC(=O)c2cccc(NC(=O)c3ccco3)c2)c1	2	36	98*	10	8	1
COc1cc2cc(CN(CCc3cccc(C)c3)C(=S)NCCCN3CCOCC3)c(=O)[nH]c2cc1OC	0	10	4	13	-1	0
O=C(O)CCNC(=O)c1ccc(Br)o1	0	8	-9	17	-2	1
Oc1cccc2ccc(/C=C/c3cccs3)nc12	0	30	94*	10	-3	0
Cc1cc(C)c(C)c(S(=O)(=O)NC2CCN(Cc3ccccc3)CC2)c1C	1	26	59*	7	-11	0
CCNC(=O)CC1C(=O)N(CC)C(=S)N1NC(=O)c1ccccc1 (stereo not given)	·	·	·	2	·	·
COc1cc2c(cc1OC)C(C(=O)NCc1cccnc1)C(c1cccnc1)N(C)C2=O (stereo not given)	-1	26	-3	174*	11	-5
O=c1oc2ccccc2c(N2CCC(c3ccccc3)CC2)c1[N+](=O)[O-]	2	14	-6	10	-6	18
O=C(CN(C(=O)CCC(=O)Nc1nccs1)c1ccc2c(c1)OCO2)NCC1CCCO1 (stereo not given)	-6	28	-2	15	0	-5
CC(=O)Nc1ccc(/C(C)=N/Nc2nc(Nc3cccc4ccccc34)nc(N3CCOCC3)n2)cc1	0	13	58*	2	-1	-5
Nc1ccc(NC(=O)NC2CCCCC2)cc1[N+](=O)[O-]	1	25	1	11	0	3
O=C(N1CCCCC1)N1CCN(C(c2ccccc2)c2ccccc2)CC1	0	11	10	9	0	-1
CCOc1ccc(-n2nnnc2-c2nc3ccccc3s2)cc1	0	5	-3	3	-2	0
O=C(O)CCCCCN=Cc1c(O)c2ccccc2oc1=O	0	8	-7	21	-3	1
COc1ccc(C(=O)Nc2ccc(N3CCOCC3)cc2)cc1OC	0	35	-1	99*	-20	26
O=C(N1CCCC1)C(F)(F)Oc1ccc(F)cc1	0	17	-2	9	2	1
Cc1ccc(S(=O)(=O)c2cc3ccccc3nc2N)cc1	1	19	6	14	-4	3
Cc1ccsc1C(=O)C1CCCN(Cc2cn(C)nc2-c2ccccc2)C1 (stereo not given)	1	13	6	11	3	2
COc1ccc(/C=N/NC(=O)c2cc(C34CC5CC(CC(C5)C3)C4)[nH]n2)cc1OC	-1	9	27	9	0	-6
Fc1ccc(-c2nc(-c3cccs3)[nH]c2-c2ccc(F)cc2)cc1	0	10	99*	8	-7	28
